Data reported in the array DNA melting data of Ke et al. (doi:10.1101/2024.01.08.574731).

Assays:
[1] = folding enthalpy; higher = less favourable; fluorescence melt of hairpins on a sequencing array, two-state fit; conditions: sodium 0.088 M
In short: (§1)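 Hairpins were imaged by Cy3 fluorescence on a sequenced MiSeq flow cell with annealed Cy3 and quencher oligos, in 50 mM Na-HEPES pH 8.0, 25 mM NaCl, in 2.5 °C steps up to 60 °C. Bootstrapped two-state fits of normalised signals gave melting temperature and folding enthalpy. Four replicates were combined by inverse variance, and fitted temperatures were raised by 9.35 °C to match UV melts.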

[2] = melting temperature; fluorescence melt of hairpins on a sequencing array, two-state fit, raised by 9.35 °C to match UV melts; conditions: sodium 0.088 M
In short: as §1

| Sequence | folding enthalpy [1] [kcal/mol] | Tm [2] [°C] |
| --- | --- | --- |
| GACCGCGGAAACGCGATC ((.((((....)))).)) | -14.8 | 50.7 |
| GACCGGCGAAAGCCTGTC (((.(((....))).))) | -22.3 | 49.6 |
| GACCGGGGAAACTCGGTC (((((.(....).))))) | -50.3 | 56.3 |
| GACCGTGAAAACGGTC ((((((....)))))) | -41.1 | 68.1 |
| GACCGTGCGAAAGCAGTC (((..(((....)))))) | -11.4 | 29.6 |
| GACCGTGGAAACACGACC (..((((....))))..) | -10.8 | 28 |
| GACCTACGAAAGTAAGTC (((.(((....))).))) | -23.1 | 38 |
| GACCTACGAAAGTACGTC (((.(((....))).))) | -24.6 | 36.2 |
| GACCTAGGAAACTAGGCC (.(((((....))))).) | -19.3 | 39.5 |
| GACCTCACGAAAGTGGTC (((..(((....)))))) | -20.7 | 37.4 |
| GACCTCCGAAAGGAAGTC (((.(((....))).))) | -26.1 | 44.7 |
| GACCTCGGAAACGAGGCC (.(((((....))))).) | -13 | 55.4 |
| GACCTGCGAAAGCACGTC (((.(((....))).))) | -25.4 | 42.8 |
| GACCTGGGAAACTGGGTC ((((..(....)..)))) | -25 | 44.4 |
| GACCTTGAAAAAGGTC ((((((....)))))) | -33.4 | 56.8 |
| GACCTTGGAAACAAGGTC (((((((....))))))) | -40.6 | 63 |
| GACCTTGGAAACAGGGTC ((((.((....)).)))) | -31.5 | 47 |
| GACGAAGGAAACTTTGTC (((.(((....))).))) | -28.3 | 41.6 |
| GACGACGAAAGTCAAGTC ((((((....)))..))) | -23.8 | 45.9 |
| GACGACGAAAGTCGGGTC ((((((....)))..))) | -12.8 | 64.1 |
| GACGACGGAAACGTCGCC (.(((((....))))).) | -12.2 | 53.1 |
| GACGAGAAATCGTC (((((....))))) | -28.1 | 51.2 |
| GACGAGCGAAAGCTGTC (((.(((....)))))) | -32.3 | 53 |

| Sequence | folding enthalpy [1] [kcal/mol] | Tm [2] [°C] |
| --- | --- | --- |
| GACGAGGGAAACCTCGCC (.(((((....))))).) | -14.3 | 52.3 |
| GACGAGGGAAACTTCGTC (((((.(....).))))) | -40.8 | 49 |
| GACGATGGAAACGTTGTC (((.(.(....).).))) | -22.2 | 34 |
| GACGCAGGAAACCGCGTC (((((.(....).))))) | -37.3 | 56.9 |
| GACGCAGGAAACTGCGCC (.(((((....))))).) | -13.5 | 50.2 |
| GACGCCACGAAAGTGGTC (((..(((....)))))) | -8.49 | 32.1 |
| GACGCCGAAAGGCCCGTC ((((((....)))..))) | -13.9 | 37 |
| GACGCCGAAAGGCCGGTC ((((((....)))..))) | -15 | 42.6 |
| GACGCCGAAAGGCTGTC ((((((....))).))) | -18.4 | 56.9 |
| GACGCCGCGAAAGCGGTC (((..(((....)))))) | -6.05 | 34.8 |
| GACGCCGGAAACGACGTC ((((.((....)).)))) | -44.8 | 57.5 |
| GACGCGGGAAACCACGCC (.((.((....)).)).) | -12.4 | 34.6 |
| GACGCGGGAAACCACGTC ((((.((....)).)))) | -40.9 | 52.1 |
| GACGCGGGAAACCGCATC ((.((((....)))).)) | -13.4 | 40.1 |
| GACGCGGGAAACTGCGTC (((((.(....).))))) | -35.2 | 64 |
| GACGCTACGAAAGTAGTC (((..(((....)))))) | -13.2 | 35.9 |
| GACGCTCCGAAAGGAGTC (((..(((....)))))) | -9.32 | 34.5 |
| GACGGACCGAAAGGTGTC (((..(((....)))))) | -17.9 | 41.3 |
| GACGGAGAAATCCGTC ((((((....)))))) | -38.5 | 59.1 |
| GACGGAGGAAACTCCGCC (.(((((....))))).) | -14.9 | 48.2 |
| GACGGCACGAAAGTGGTC (((..(((....)))))) | -14.6 | 34.5 |
| GACGGCCCGAAAGGGGTC (((..(((....)))))) | -8.8 | 44.1 |
| GACGGCCGAAAGGCGGTC (((.(((....))).))) | -25.1 | 67.9 |

| Sequence | folding enthalpy [1] [kcal/mol] | Tm [2] [°C] |
| --- | --- | --- |
| GACGGCCGAAAGGCTGTC (((.(((....))).))) | -28.1 | 68.8 |
| GACGGCGAAAGCCAGGTC ((((((....)))..))) | -16.5 | 46.6 |
| GACGGCGAAAGCCCGGTC ((((((....)))..))) | -13.2 | 48.1 |
| GACGGCGAAAGCCTGTC ((((((....))).))) | -15.6 | 58.6 |
| GACGGCGAAAGCCTTGTC ((((((....)))..))) | -12.3 | 43.9 |
| GACGGCGCGAAAGCGGTC (((..(((....)))))) | -9.91 | 48.2 |
| GACGGCGGAAACACCGTC (((((.(....).))))) | -42.4 | 54 |
| GACGGCGGAAACGCCATC ((.((((....)))).)) | -13.2 | 41.1 |
| GACGGCGGAAACGCCGCC (.(((((....))))).) | -8.56 | 54.9 |
| GACGGGGCGAAAGCCGTC (((..(((....)))))) | -15.6 | 55.2 |
| GACGGTGCGAAAGCAGTC (((..(((....)))))) | -16.9 | 39.9 |
| GACGTAGGAAACTACGTC (((((((....))))))) | -44 | 63.3 |
| GACGTAGGAAACTGCGTC ((((.((....)).)))) | -45.2 | 51.5 |
| GACGTCGGAAACGACACC (..((((....))))..) | -10.5 | 29.3 |
| GACGTCGGAAACGACGCC (.(((((....))))).) | -11.6 | 50.7 |
| GACGTGAAAACGTC (((((....))))) | -32.7 | 61.8 |
| GACGTGGAAACACGTC ((((((....)))))) | -33.4 | 67.6 |
| GACGTGGGAAACCACGCC (.(((((....))))).) | -14 | 48.6 |
| GACGTTGGAAACAACGTC (((((((....))))))) | -39.1 | 68 |
| GACGTTGGAAACAGCGTC ((((.((....)).)))) | -39.6 | 52.1 |
| GACGTTGGAAACAGTGTC (((..((....))..))) | -14.1 | 31.2 |
| GACTACACGAAAGTGGTC (((..(((....)))))) | -14.2 | 40 |
| GACTACGAAAGTAAAGTC ((((((....)))..))) | -23.3 | 36.5 |

| Sequence | folding enthalpy [1] [kcal/mol] | Tm [2] [°C] |
| --- | --- | --- |
| GACTACGAAAGTAAGGTC ((((((....)))..))) | -21.4 | 32.7 |
| GACTACGAAAGTAGGTC ((((((....))).))) | -17.5 | 48.7 |
| GACTACGAAAGTAGTC ((((((....)))))) | -28.4 | 66.5 |
| GACTACGGAAACGTAGCC (.(((((....))))).) | -14.1 | 44.5 |
| GACTAGACGAAAGTCGTC (((..(((....)))))) | -13 | 38.9 |
| GACTAGGCGAAAGCCGTC (((..(((....)))))) | -8.71 | 50.4 |
| GACTAGGGAAACCTAGTC (((((((....))))))) | -42.5 | 56.9 |
| GACTATGGAAACATAGTC (((((((....))))))) | -46.8 | 54.5 |
| GACTCCGAAAGGAAAGTC ((((((....)))..))) | -24.8 | 44.4 |
| GACTCCGAAAGGAAGGTC ((((((....)))..))) | -22.1 | 38.3 |
| GACTCCGAAAGGAGTGTC ((((((....)))..))) | -12.3 | 58.4 |
| GACTCCGAAAGGATGTC ((((((....))).))) | -30.7 | 51 |
| GACTCCGGAAACGAAGTC ((((.((....)).)))) | -29.4 | 37.1 |
| GACTCGAAAGAGTC (((((....))))) | -32.1 | 61.2 |
| GACTCGACGAAAGTCGTC (((..(((....)))))) | -8.01 | 31.4 |
| GACTCTCCGAAAGGAGTC (((..(((....)))))) | -9.54 | 35.3 |
| GACTCTGCGAAAGCAGTC (((..(((....)))))) | -7.87 | 32.2 |
| GACTGACGAAAGTCCGTC (((.(((....))).))) | -29.4 | 49.2 |
| GACTGAGAAATCAGTC ((((((....)))))) | -33 | 53.1 |
| GACTGAGGAAACTCGGTC (((.(((....))).))) | -41.1 | 50.4 |
| GACTGCGAAAGCATGTC ((((((....))).))) | -23.1 | 54.5 |
| GACTGCGGAAACGTAGTC ((((.((....)).)))) | -39.6 | 52.6 |
